# From ChEMBL document CHEMBL2069286, “Discovery and biological evaluation of novel 4-amino-2-phenylpyrimidine derivatives as potent and orally active GPR119 agonists” (Bioorg Med Chem, 2012)
# Active and inactive are the calls of the source. The rule behind the calls is not given here.
# Tests used:
# [1] = biological target: T1, Glucose-dependent insulinotropic receptor (Homo sapiens) (UniProt Q8TDV5); assay: Intrinsic activity at human GPR119 expressed in HEK293 cells assessed as stimulation of cAMP level at 10 uM incubated for 6 hrs by luciferase activity based luminometry relative to 10 uM 2-(2-(4-bromophenyl)-6-methylpyrimidin-4-ylamino)ethanol; type: functional, cell-based
# T1 sequence (whole entry): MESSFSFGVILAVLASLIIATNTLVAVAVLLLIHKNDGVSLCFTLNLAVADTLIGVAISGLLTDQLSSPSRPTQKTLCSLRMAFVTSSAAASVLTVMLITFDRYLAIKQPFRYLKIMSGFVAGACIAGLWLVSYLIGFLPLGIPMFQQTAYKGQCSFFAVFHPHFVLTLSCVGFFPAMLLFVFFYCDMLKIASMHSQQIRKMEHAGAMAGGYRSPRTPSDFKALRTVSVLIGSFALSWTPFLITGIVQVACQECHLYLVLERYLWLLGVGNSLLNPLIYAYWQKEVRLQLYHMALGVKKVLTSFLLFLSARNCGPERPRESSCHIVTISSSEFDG
# Summary of the method: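 Same HEK293 hGPR119/pCRE-luciferase system with 6 h exposure, lysis in 0.2% Triton X-100/PBS and luciferase read, triplicate wells. Test compound at 10 μM; response expressed as % of the luciferase signal given by the reference agonist at 10 μM.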
# Mus musculus [2] = assay: Antihyperglycemic activity in ICR mouse assessed as reduction in glucose levels at 3 mg/kg, po dosed post overnight fasting by oral glucose tolerance test; type: functional; set-up: scale not given: the % may be the effect or the level left
# Summary of the method: (§1)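 Eight-week-old male ICR mice, fasted overnight, dosed orally with compound in 0.5% methylcellulose or vehicle alone. Oral glucose 2 g/kg given 10 min later. Tail-vein blood taken 30 min after glucose, and glucose measured by Glucose CII test.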
# [3] = biological target: T1, Glucose-dependent insulinotropic receptor (Homo sapiens); assay: Agonist activity at human GPR119 expressed in HEK293 cells assessed as stimulation of cAMP level incubated for 6 hrs by luciferase activity based luminometry; type: functional, cell-based
# Summary of the method: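 HEK293 cells stably expressing human GPR119 plus pCRE-luciferase reporter; 2.5×10^4 cells/well, overnight at 37 °C in 5% CO₂, then compound (DMSO) at 0.01–10 μM for 6 h. Lysis in 0.2% Triton X-100/PBS pH 7.4, luminometer read of luciferase. Triplicates per concentration. EC = concentration matching the response of reference agonist at 10 μM.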
# Cytochrome P450 1A2 = biological target: T2, Cytochrome P450 1A2 (Homo sapiens, UniProt P05177); assay: Inhibition of CYP1A2; type: ADME
# T2 sequence (P05177 whole entry): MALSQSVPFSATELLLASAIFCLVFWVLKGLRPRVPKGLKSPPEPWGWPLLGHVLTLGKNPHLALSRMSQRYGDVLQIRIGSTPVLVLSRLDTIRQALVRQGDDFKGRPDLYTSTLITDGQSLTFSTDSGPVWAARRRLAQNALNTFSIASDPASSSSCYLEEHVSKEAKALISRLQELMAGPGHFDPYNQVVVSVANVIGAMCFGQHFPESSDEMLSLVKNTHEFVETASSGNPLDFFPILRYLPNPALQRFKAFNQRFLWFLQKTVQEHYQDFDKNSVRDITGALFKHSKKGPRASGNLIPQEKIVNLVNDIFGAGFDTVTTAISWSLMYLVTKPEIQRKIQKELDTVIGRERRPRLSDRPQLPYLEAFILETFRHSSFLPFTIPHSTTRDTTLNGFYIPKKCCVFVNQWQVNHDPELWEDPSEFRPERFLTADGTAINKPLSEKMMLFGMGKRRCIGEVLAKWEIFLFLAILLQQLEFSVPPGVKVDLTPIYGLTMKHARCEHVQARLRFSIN
# Mus musculus [4] = assay: Antihyperglycemic activity in ICR mouse assessed as reduction in glucose levels at 1 mg/kg, po dosed post overnight fasting by oral glucose tolerance test; type: functional; set-up: scale not given: the % may be the effect or the level left; summary of the method: as §1
# [5] = Tmax in mouse at 3 mg/kg, po; type: ADME, organism-based; set-up: dose 3 mg/kg, route oral; conditions: in vivo
# [6] = Tmax in monkey at 3 mg/kg, po; type: ADME, organism-based, Macaca mulatta; set-up: dose 3 mg/kg, route oral; conditions: rhesus monkey, in vivo
# [7] = Half life in mouse at 1 mg/kg, iv; type: ADME, organism-based; set-up: dose 1 mg/kg, route intravenous; conditions: in vivo
# [8] = Oral bioavailability in mouse at 3 mg/kg; type: ADME, organism-based; conditions: in vivo
# Mus musculus [9] = assay: Antidiabetic activity in kk/Ay mouse assessed as reduction in plasma triglyceride level at 3 mg/kg, po once daily for week by Triglyceride E-test; type: functional, organism-based; set-up: dose 3 mg/kg
# Summary of the method: (§2)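 Eight-week-old male kk/Ay mice, n = 8 per group, dosed orally once daily for one week at 3 mg/kg, with 0.5% methylcellulose vehicle group. Fed-state tail-vein blood for glucose (Glucose CII), insulin and triglyceride (Triglyceride E-test). Pancreas weighed, homogenized, extracted with acid-ethanol, spun 10 min at 3000 g, supernatant insulin assayed. Mean ± SE; Dunnett's test.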
# [10] = Total clearance in monkey at 1 mg/kg, iv; type: ADME, organism-based, Macaca mulatta; set-up: dose 1 mg/kg, route intravenous; conditions: rhesus monkey, in vivo
# Mus musculus [11] = assay: Antidiabetic activity in kk/Ay mouse assessed as reduction in plasma insulin at 3 mg/kg, po once daily for week; type: functional, organism-based; set-up: dose 3 mg/kg; summary of the method: as §2
# [12] = Volume of distribution at steady state in monkey at 1 mg/kg, iv; type: ADME, organism-based, Macaca mulatta; set-up: dose 1 mg/kg, route intravenous; conditions: rhesus monkey, in vivo, read-out: Vdss
# [13] = Total clearance in mouse at 1 mg/kg, iv; type: ADME, organism-based; set-up: dose 1 mg/kg, route intravenous; conditions: in vivo
# [14] = Volume of distribution at steady state in mouse at 1 mg/kg, iv; type: ADME, organism-based; set-up: dose 1 mg/kg, route intravenous; conditions: in vivo, read-out: Vdss
# Mus musculus [15] = assay: Antidiabetic activity in kk/Ay mouse assessed as reduction in blood glucose at 3 mg/kg, po once daily for week by Glucose cII test; type: functional, organism-based; set-up: dose 3 mg/kg; summary of the method: as §2
# [16] = Oral bioavailability in monkey at 3 mg/kg; type: ADME, organism-based, Macaca mulatta; conditions: rhesus monkey, in vivo
# Mus musculus [17] = assay: Antidiabetic activity in kk/Ay mouse assessed as improvement in pancreatic insulin level at 3 mg/kg, po once daily for week
# [18] = Stability in human liver microsomes; type: ADME, Microsome; conditions: read-out: Stability
# [19] = Half life in monkey at 1 mg/kg, iv; type: ADME, organism-based, Macaca mulatta; set-up: dose 1 mg/kg, route intravenous; conditions: rhesus monkey, in vivo
# Mus musculus [20] = assay: Antihyperglycemic activity in ICR mouse assessed as reduction in glucose levels at 10 mg/kg, po dosed post overnight fasting by oral glucose tolerance test; type: functional; set-up: scale not given: the % may be the effect or the level left
SMILES,Intrinsic activity [1],Activity (Mus musculus [2]),EC [3],IC50 (Cytochrome P450 1A2),other results
Cc1cc(NCCc2ccc[n+]([O-])c2)nc(-c2cc(F)c(Br)c(F)c2)n1,493%,15%,0.34 µM,–,–
Cc1cc(NC[C@H](O)CO)nc(-c2ccc(Br)c(F)c2)n1,257%,–,2.3 µM,–,–
Cc1cc(NC[C@@H](O)CO)nc(-c2ccc(Br)c(F)c2)n1,346%,–,1.2 µM,1.7 µM,–
CCc1cc(NCCc2cc[nH]c(=O)c2)nc(-c2cc(F)c(Cl)cc2F)n1,578%,25%,0.013 µM,–,–
Cc1cc(NCCc2cc[nH]c(=O)c2)nc(-c2ccc(Br)c(F)c2)n1,617%,10%,0.021 µM,–,–
CCc1cc(NC[C@H](O)CO)nc(-c2ccc(Br)c(F)c2)n1,283%,–,0.59 µM,1.6 µM,Activity (Mus musculus [4]): 16%
Cc1cc(NCCc2ccc[n+]([O-])c2)nc(-c2cc(F)c(Cl)cc2F)n1,536%,27%,0.21 µM,3.7 µM,–
Cc1cc(NCCc2ccc[n+]([O-])c2)nc(-c2ccc(Br)cc2F)n1,268%,19%,1.5 µM,–,–
Cc1cc(NCCc2cc[nH]c(=O)c2)nc(-c2cc(F)c(Br)cc2F)n1,1080%,23%,0.017 µM,–,–
Cc1cc(NCCc2ccc[n+]([O-])c2)nc(-c2ccc(Cl)cc2)n1,376%,–,0.7 µM,–,–
CCc1cc(NC[C@@H](O)CO)nc(-c2cc(F)c(Cl)cc2F)n1,497%,–,0.28 µM,35 µM,Tmax [5]: 6 min; Tmax [6]: 2.2 h; half-life [7]: 2.2 h; bioavailability [8]: 86%; Activity (Mus musculus [9]): Active; Activity (Mus musculus [4]): 25%; clearance [10]: 12 mL/min/kg; Activity (Mus musculus [11]): Active; Vd [12]: 4.7 L/kg; clearance [13]: 35.9 mL/min/kg; Vd [14]: 6.9 L/kg; Activity (Mus musculus [15]): Active; bioavailability [16]: 51%; Activity (Mus musculus [17]): Active; CLint scaled [18]: < 20 mL/min/kg; half-life [19]: 4.6 h
Cc1cc(NCCc2ccc[n+]([O-])c2)nc(-c2ccc(Cl)c(Cl)c2)n1,430%,15%,0.72 µM,–,–
CCc1ccc(CCOc2ccc(CC3SC(=O)NC3=O)cc2)nc1 (configuration not stated),–,–,–,–,Activity (Mus musculus [9]): Active; Activity (Mus musculus [11]): Active; Activity (Mus musculus [15]): Active
CCc1cc(NC[C@@H](O)CO)nc(-c2ccc(Cl)c(F)c2)n1,266%,–,0.39 µM,2.1 µM,Activity (Mus musculus [4]): 24%; CLint scaled [18]: 236 mL/min/kg
Cc1cc(NCCc2ccc[n+]([O-])c2)nc(-c2ccc(Br)cc2)n1,325%,inactive,1.2 µM,–,Activity (Mus musculus [20]): 38%
Cc1cc(NCCc2ccc[n+]([O-])c2)nc(-c2cc(F)c(Br)cc2F)n1,588%,23%,0.11 µM,7.2 µM,–
CCc1cc(NC[C@@H](O)CO)nc(-c2ccc(Br)c(F)c2)n1,284%,–,0.19 µM,1.5 µM,Activity (Mus musculus [4]): 23%; CLint scaled [18]: 168 mL/min/kg
Cc1cc(NCCc2ccc[n+]([O-])c2)nc(-c2ccc(Br)c(F)c2)n1,573%,30%,0.22 µM,–,–
CCc1cc(NC[C@@H](O)CO)nc(-c2cc(F)c(Br)cc2F)n1,391%,–,0.22 µM,25 µM,Activity (Mus musculus [4]): 19%
Cc1cc(NCCc2ccc[n+]([O-])c2)nc(-c2ccccc2)n1,inactive,–,–,–,–
Cc1cc(NCCc2ccc[n+]([O-])c2)nc(-c2ccc(Cl)c(F)c2)n1,450%,25%,0.33 µM,–,–
Cc1cc(NCCc2cc[nH]c(=O)c2)nc(-c2cc(F)c(Cl)cc2F)n1,722%,21%,0.0069 µM,–,–
